MT1-MMP act inh: blocks activation of human MT1-MMP; HT1080 RFP-PRO-GFP cells, GFP/RFP ratio fluorescence, overnight; percent of plate control window, DMSO zero; GFP/RFP ratio change, % at 20 µM; actives 0.061% (n = 360,000);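 active = GFP/RFP ratio change of at least 30% with cell ATP level not reduced by more than half and red fluorescence within 50% of control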
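Material – HT1080 RFP-PRO-GFP cells · Control set – DMSO wells and RFP-L50D-GFP cells · Incubation – overnight cell settling, then overnight compound exposure, 37 °C, 5% CO2 · Compound dosing – single-point 20 µM compound, 1% DMSO · Read-out – GFP/RFP fluorescence ratio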
TLR9-MyD88 block: TLR9-MyD88 interaction inhibition. CHO BLA complementation TLR9-MyD88, CCF4 FRET ratio. Q9NR96+Q99836. inhibition, % at 4.98 µM. actives 0.21% (n = 340,000). AID 504734;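 active = inhibition above the mean over all tested compounds plus 3 SD, cut at about 21% in these data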;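 note: 0% = DMSO only wells and 100% = clavulanate BLA inhibitor control wells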
TLR4 MyD88 comp: inhibitors of human TLR4-MyD88 binding | O00206+Q99836 | HeLa CL3-4 TLR4/MyD88 BLA complementation, FRET ratio | inhibition, % at 8.4 µM | actives 0.18% (n = 200,000); in the data active = inhibition above about 25%;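 note: 0% = vehicle and 100% = reference inhibitor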
SKN-1 block: inhibitors of C. elegans SKN-1; C. elegans VP596 Pgst-4::GFP/RFP ratio, acrylamide-induced, 24 h; inhibition, % at 21.8 µM; actives 0.49% (n = 360,000);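 active = interference check ratio from 0.5 to 1.5 plus GFP to RFP signal ratio inhibition reaching or exceeding a fixed threshold, cut at about 30% in these data, passing the limit was not always enough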
NOD2-RIPK2 inh: NOD2-RIPK2 protein interaction inhibition; CHO BLA complementation NOD2-RIPK2, CCF4 ratio; O43353; actives 0.38% (n = 360,000); inhibition, % at 4.98 µM; in the data active = inhibition above about 21%;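 note: 0% = vehicle only and 100% = reference blocker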
Target sequence (O43353 whole entry, looked up): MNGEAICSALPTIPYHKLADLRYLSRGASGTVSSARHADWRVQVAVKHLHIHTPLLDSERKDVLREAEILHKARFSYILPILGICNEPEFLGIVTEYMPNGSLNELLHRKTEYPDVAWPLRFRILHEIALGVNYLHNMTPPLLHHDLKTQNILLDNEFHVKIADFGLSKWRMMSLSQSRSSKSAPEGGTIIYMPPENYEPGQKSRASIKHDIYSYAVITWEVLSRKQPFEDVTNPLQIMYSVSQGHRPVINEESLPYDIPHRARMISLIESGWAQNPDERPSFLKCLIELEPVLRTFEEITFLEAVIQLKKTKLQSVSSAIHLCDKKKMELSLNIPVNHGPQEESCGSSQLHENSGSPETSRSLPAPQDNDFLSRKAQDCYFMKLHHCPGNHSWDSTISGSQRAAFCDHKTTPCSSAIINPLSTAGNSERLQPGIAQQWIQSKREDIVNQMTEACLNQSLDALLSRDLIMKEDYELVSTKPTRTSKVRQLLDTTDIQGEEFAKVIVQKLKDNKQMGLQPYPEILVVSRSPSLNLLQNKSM
NOD2 RIPK2 conf: NOD2-RIPK2 interaction inhibition confirmed; shares compounds with NOD2-RIPK2 inh; CHO cells, NOD2-RIPK2 BLA complementation, CCF4 FRET; inhibition, % at 4.98 µM; actives 70% (n = 1,200); AID 624370;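 active = mean inhibition across replicates above a set limit taken from the earlier primary screen, cut at about 21% in these data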;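 note: 0% = DMSO-only wells and the high end = clavulanate BLA-blocked wells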
BLA counter: counter-screen for NOD2-RIPK2 interaction inhibitors: BLA reporter | shares compounds with NOD2-RIPK2 inh | CHO BLA reporter, CCF4 FRET ratio, counterscreen | inhibition, % at 4.98 µM | actives 57% (n = 1,200);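 active = mean inhibition above the low-control mean inhibition plus three low-control SD, cut at about 11% in these data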;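 note: 0% = DMSO only wells and 100% = clavulanate high control wells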
Numbers without * were called inactive. A selection: hits, their analogues and other compounds. The true share with any hit is near 0.99%.

What do the screens show for `CCCC1OC(c2cc3c(cc2Cl)OCO3)OCC1CC` (stereo not drawn)?
MT1-MMP act inh: -0.1; TLR9-MyD88 block: -7.9; SKN-1 block: -5.1; NOD2-RIPK2 inh: -2.9

Results for C=CC(=O)N1C/C(=C/c2ccc(Cl)cc2)C(=O)/C(=C\c2ccc(Cl)cc2)C1 ?
MT1-MMP act inh: -4.6; TLR9-MyD88 block: 8.5; SKN-1 block: 14.9; NOD2-RIPK2 inh: 45.1*; NOD2 RIPK2 conf: 54.4*; BLA counter: 6.9

How did COC(=O)c1ccccc1NC(=O)c1nc(S(=O)(=O)Cc2ccccc2)ncc1Cl do in these assays?
MT1-MMP act inh: 0.9; TLR9-MyD88 block: 7.9; SKN-1 block: 5.3; NOD2-RIPK2 inh: 1.9

What do the screens show for `CCOCCCNC(=O)c1ccc2c(c1)N=C(CC)c1cc(Br)ccc1S2`?
MT1-MMP act inh: 2.4; TLR9-MyD88 block: -1.5; TLR4 MyD88 comp: 2.8; SKN-1 block: 3.7; NOD2-RIPK2 inh: 27.6*; NOD2 RIPK2 conf: 7.3; BLA counter: 0.0

How did Cc1ccc(S(=O)(=O)NCCN2CCOCC2)c(C)c1C do in these assays?
MT1-MMP act inh: 0.8; TLR9-MyD88 block: -2.8; TLR4 MyD88 comp: -8.2; SKN-1 block: 8.7; NOD2-RIPK2 inh: 71.7*; NOD2 RIPK2 conf: -5.6; BLA counter: -7.0

How did O=C(NCc1ccccc1)C(CCc1ccccc1)n1c(=O)c(-c2cc3ccccc3[nH]2)nc2ccccc21 (stereo not drawn) do in these assays?
MT1-MMP act inh: -3.4; SKN-1 block: 10.0; NOD2-RIPK2 inh: 50.1*; NOD2 RIPK2 conf: 46.4*; BLA counter: 68.8*

Results for CCOC(=O)[C@]12CCC=C1N(Cc1ccco1)C(=O)[C@H](CC(=O)NCCCCc1ccccc1)C2 ?
MT1-MMP act inh: -1.7; SKN-1 block: -8.3; NOD2-RIPK2 inh: 6.1

How did O=C(NCc1ccc2c(c1)OCO2)c1nc(S(=O)(=O)Cc2ccccc2)ncc1Cl do in these assays?
MT1-MMP act inh: -0.4; TLR9-MyD88 block: -0.2; SKN-1 block: 16.5; NOD2-RIPK2 inh: 35.9*; NOD2 RIPK2 conf: 29.4*; BLA counter: 6.2

Results for COc1ccc(/C=C/C(=O)c2cc(F)ccc2OC(=O)c2ccccc2)cc1OC ?
MT1-MMP act inh: 14.3; TLR9-MyD88 block: 1.1; TLR4 MyD88 comp: 6.5; SKN-1 block: 12.4; NOD2-RIPK2 inh: 25.6*; NOD2 RIPK2 conf: 18.4; BLA counter: -2.4

Results for COc1ccccc1N1C(=O)C2C(C(=O)c3ccccc3)=NN(c3ccc(Br)cc3)C2C1=O (stereo not drawn) ?
MT1-MMP act inh: -65.6; SKN-1 block: -10.5; NOD2-RIPK2 inh: 24.8*; NOD2 RIPK2 conf: 80.7*; BLA counter: 82.6*

What do the screens show for `COc1ccc(C2CC(c3ccc(F)cc3)=NN2c2ccccc2)cc1OC` (stereo not drawn)?
MT1-MMP act inh: -10.9; TLR9-MyD88 block: -0.5; SKN-1 block: 12.4; NOD2-RIPK2 inh: -4.7

How did CCOc1ccc(CNC(=O)C2CCN(c3nnc(C)c4c(C)n(-c5ccc(C)cc5)nc34)CC2)cc1 do in these assays?
MT1-MMP act inh: -2.5; TLR9-MyD88 block: 7.2; SKN-1 block: 23.0; NOD2-RIPK2 inh: 35.9*; NOD2 RIPK2 conf: 47.6*; BLA counter: 18.9*

Results for Cc1ccc(CNC(=O)C2CCN(c3nnc(N4CCCC4=O)s3)CC2)cc1 ?
MT1-MMP act inh: 4.6; TLR9-MyD88 block: 1.2; SKN-1 block: 6.2; NOD2-RIPK2 inh: 8.2

Results for Cc1c(O)ccc2c(CN3CCOCC3)cc(=O)oc12 ?
MT1-MMP act inh: -5.1; TLR9-MyD88 block: 9.9; SKN-1 block: 14.4; NOD2-RIPK2 inh: 16.4

What do the screens show for `Cc1cccc(C2=NN(c3ccc(Br)cc3)[C@@H](C(=O)N3CCOC3=O)[C@@H]2c2ccc(F)cc2)c1`?
MT1-MMP act inh: -1.2; TLR9-MyD88 block: -12.1; TLR4 MyD88 comp: -11.1; SKN-1 block: 2.9; NOD2-RIPK2 inh: -0.8

How did CCOC(=O)C1=C(C)N(C)C(C)=C(C(=O)OCC)C1c1ccccc1 do in these assays?
MT1-MMP act inh: 7.5; TLR9-MyD88 block: -25.4; TLR4 MyD88 comp: 0.0; SKN-1 block: -31.2; NOD2-RIPK2 inh: 53.0*; NOD2 RIPK2 conf: -8.0; BLA counter: -2.4

What do the screens show for `Cc1ccsc1/C=C/C1=Cc2c(sc(NC(=O)CSc3n[nH]c(N)n3)c2C#N)C(C)(C)C1`?
MT1-MMP act inh: -44.0; TLR9-MyD88 block: 4.2; TLR4 MyD88 comp: -1.1; SKN-1 block: 31.9; NOD2-RIPK2 inh: 9.6

Results for CSC12CCCN(CCC(C(C)(C)C)C1)C2=O (stereo not drawn) ?
SKN-1 block: 1.0; NOD2-RIPK2 inh: 8.4

Results for C[C@H]1CN([C@@H](C)CO)C(=O)CCCn2cc(nn2)CO[C@@H]1CN(C)C(=O)Nc1ccccc1F ?
MT1-MMP act inh: -0.8; TLR9-MyD88 block: -4.4; SKN-1 block: 9.6; NOD2-RIPK2 inh: -4.5

Results for NS(=O)(=O)c1ccc(N/C=C\C(=O)c2ccc3ccccc3c2)cc1 ?
MT1-MMP act inh: 3.9; TLR9-MyD88 block: 1.0; TLR4 MyD88 comp: 1.7; SKN-1 block: 6.3; NOD2-RIPK2 inh: 24.2*; NOD2 RIPK2 conf: 4.4; BLA counter: 11.8*

Results for Cn1cnc([N+](=O)[O-])c1S(=O)(=O)Oc1ccc(Cl)cc1 ?
MT1-MMP act inh: -1.9; TLR9-MyD88 block: 2.2; SKN-1 block: 8.7; NOD2-RIPK2 inh: 21.2*; NOD2 RIPK2 conf: 47.0*; BLA counter: -1.3

Results for Cc1ccc(C(=O)/C=C/c2cn(CC(O)CN3CCOCC3)c3ccccc23)cc1 (stereo not drawn) ?
MT1-MMP act inh: -9.4; TLR9-MyD88 block: 19.1; TLR4 MyD88 comp: 5.4; SKN-1 block: -1.0; NOD2-RIPK2 inh: 22.8*; NOD2 RIPK2 conf: 36.2*; BLA counter: 35.4*

How did Cc1nnsc1C(=O)N1CCCC(N2CCN(c3ccc(F)cc3)CC2)C1 (stereo not drawn) do in these assays?
MT1-MMP act inh: -0.3; TLR9-MyD88 block: 1.5; SKN-1 block: 10.8; NOD2-RIPK2 inh: -4.8

Results for CN(C(=O)COC(=O)c1ccccc1NCCO)C1CCS(=O)(=O)C1 (stereo not drawn) ?
MT1-MMP act inh: 5.0; TLR9-MyD88 block: 0.9; SKN-1 block: -7.0; NOD2-RIPK2 inh: -2.4

What do the screens show for `CSc1ncccc1C(=O)OCC(=O)Nc1ccc(N2CCOCC2)cc1`?
MT1-MMP act inh: 0.0; TLR9-MyD88 block: -0.1; SKN-1 block: 4.0; NOD2-RIPK2 inh: -3.4

How did Cc1cccc(C(=O)Nc2ccc(C(=O)/C=C/c3ccncc3)cc2)c1 do in these assays?
MT1-MMP act inh: 2.8; TLR9-MyD88 block: 8.6; SKN-1 block: 15.0; NOD2-RIPK2 inh: 56.2*; NOD2 RIPK2 conf: 76.4*; BLA counter: 1.9

Screening data deposited in PubChem by several laboratories.
